Laboratory results published in ChEMBL document CHEMBL1154185 (J Med Chem, 2009).

Columns and labels:
[1] = Growth inhibition of proapoptotic stimuli-resistant human U373 cells after 72 hrs by MTT assay; assay type: functional, cell-based, U-373MG ATCC
Summary of the method: (§1)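 MTT assay. Cells were plated at 10,000–40,000 cells/mL and left 24 h to attach, then exposed to compound for 72 h (untreated controls). Formazan was read at 570 nm (reference 630 nm). Tested up to 10 μM (first panel) or up to 100 μM (second panel). Sextuplicate. U373 grown in MEM + 5% FBS; Hs683, SK-MEL-28 and B16F10 in RPMI + 10% FBS.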

NHDF = test: Growth inhibition of human NHDF after 72 hrs by MTT assay; assay type: cell-based
Summary of the method: (§2)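 Cells plated 24 h in 96-well plates (10,000-40,000 cells/mL by cell type) in MEM (5% or 10% heat-inactivated FBS; with 100 μM non-essential amino acids for WI-38 and NHDF) or RPMI 10% FBS (A549), then exposed 72 h to compound up to 100 μM; MTT reduction read at 570 nm (reference 630 nm); sextuplicate.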

[2] = Growth inhibition of proapoptotic stimuli-sensitive human Hs683 cells after 72 hrs by MTT assay; assay type: functional, cell-based, Hs 683; summary of the method: as §1
A549 = test: Growth inhibition of proapoptotic stimuli-resistant human A549 cells after 72 hrs by MTT assay; assay type: functional, cell-based; summary of the method: as §2
SK-MEL-28 = test: Growth inhibition of proapoptotic stimuli-resistant human SK-MEL-28 cells after 72 hrs by MTT assay; assay type: functional, cell-based; summary of the method: as §1
[3] = Growth inhibition of human WI38 cells after 72 hrs by MTT assay; assay type: cell-based; settings: WI-38, 72 h; summary of the method: as §2
[4] = Growth inhibition of proapoptotic stimuli-resistant human OE21 cells after 72 hrs by MTT assay; assay type: functional, cell-based
[5] = Growth inhibition of human WS1 cells after 72 hrs by MTT assay; assay type: cell-based; settings: WS1, 72 h; summary of the method: as §2
B16-F10 = test: Growth inhibition of proapoptotic stimuli-sensitive mouse B16F10 cells after 72 hrs by MTT assay; assay type: functional, cell-based; summary of the method: as §1

SMILES	IC50 ([1]; Homo sapiens, U373 MG, 72 h) [µM]	IC50 (NHDF) [µM]	IC50 ([2]; Homo sapiens, Hs 683, 72 h) [µM]	IC50 (A549; Homo sapiens, A549, 72 h) [µM]	IC50 (SK-MEL-28; Homo sapiens, SK-MEL-28, 72 h) [µM]	IC50 [3] [µM]	IC50 ([4]; Homo sapiens, OE21, 72 h) [µM]	IC50 [5] [µM]	IC50 (B16-F10; Mus musculus, B16-F10, 72 h) [µM]	IC50 ([1]; u-373mg atcc) [µM]	IC50 ([2]; hs 683) [µM]	IC50 (A549; a549) [µM]	IC50 (SK-MEL-28; sk-mel-28) [µM]	IC50 ([4]; oe21) [µM]	IC50 (B16-F10; b16-f10) [µM]
C1=C2CCN3Cc4cc5c(cc4[C@H]([C@@H]4O[C@H]14)[C@@H]23)OCO5	2.4	9.3	3.3	3.4	9.5	28.6	8.5	36.8	4.6						
CC(=O)O[C@H]1[C@H]2c3cc4c(cc3CN3CC[C@@H](C[C@@H]1OC(C)=O)[C@H]23)OCO4	> 10		> 10	> 10	> 10		> 10		> 10						
COC1=C[C@@H]2CCN3Cc4cc5c(cc4[C@@H]([C@H]23)[C@@H]1O)OCO5 [AMARBELLISINE]		> 100	8.3	7.2	8.3	> 100		97.6	6.7						
C[N+]12CCC3=C[C@H](O)[C@@H](O)[C@@H](c4cc5c(cc4C1)OCO5)[C@@H]32 (some centres not stated)										> 10	> 10	> 10	> 10	> 10	> 10
CC(=O)O[C@H]1[C@H]2c3cc4c(cc3CN3CCC(=C[C@@H]1O)[C@H]23)OCO4	> 10		> 10	> 10	> 10		> 10		> 10						
[O-]c1cc2c3c(c1)c1cc4c(cc1c[n+]3CC2)OCO4 [UNGEREMINE]	8.3		> 10	> 10	> 10		> 10		> 10						
O=C1C=C2CCN3Cc4cc5c(cc4[C@H]([C@@H]1O)[C@@H]23)OCO5	> 10		> 10		> 10		> 10		> 10						
COc1cc2c(cc1O)[C@@H]1[C@H](O)[C@@H](O)C=C3CCN(C2)[C@H]31 [PSEUDOLYCORINE]		66.9	7.9		> 10	44		79.1	7.5						
O[C@H]1[C@H]2c3cc4c(cc3CN3CCC(=C[C@H]1O)[C@H]23)OCO4	> 10		> 10	> 10	> 10		> 10		> 10						
O[C@H]1[C@H]2c3cc4c(cc3CN3CCC(=C[C@@H]1Cl)[C@H]23)OCO4	2.3	72.1	3.1	3.8	> 10	46	9.6	> 100	6.9						
O[C@H]1[C@H]2c3cc4c(cc3CN3CC[C@@H](C[C@@H]1O)[C@H]23)OCO4	> 10		> 10	> 10	> 10		> 10		> 10						
COc1cc2c(cc1O)CN1CCC3=CC[C@@H](O)[C@@H]2[C@@H]31 [NORPLUVINE]	> 10		> 10	> 10	> 10		> 10		> 10						
c1cc2c3c(c1)-c1cc4c(cc1CN3CC2)OCO4 [ANHYDROLYCORINE]	5.1	26.6	7.1	4.5	> 10	30.1	8.8	23.7	> 10						
CC(=O)O[C@H]1[C@H]2c3cc4c(cc3CN3CCC(=C[C@@H]1OC(C)=O)[C@H]23)OCO4	> 10		> 10	> 10	> 10		> 10		> 10						
CC(=O)O[C@H]1[C@H]2c3cc4c(cc3CN3CC[C@H](C[C@@H]1OC(C)=O)[C@H]23)OCO4	> 10		> 10	> 10	> 10		> 10		> 10						
C1=C2CCN3Cc4cc5c(cc4[C@H](CC1)[C@@H]23)OCO5 [LYCORENE]	> 10		> 10	> 10	> 10		> 10		> 10						
O=C1c2cc3c(cc2[C@@H]2[C@H](O)[C@@H](O)C[C@H]4CCN1[C@H]42)OCO3	> 10		> 10	> 10	> 10		> 10		> 10						
O[C@H]1[C@H]2c3cc4c(cc3CN3CC[C@H](C[C@@H]1O)[C@H]23)OCO4	> 10		> 10	> 10	> 10		> 10		> 10						
CC(=O)O[C@H]1C=C2CCN3Cc4cc5c(cc4[C@H]([C@@H]1O)[C@@H]23)OCO5	> 10	> 100	> 10	> 10	> 10	88.5	> 10	> 100	> 10						
O[C@@H]1CC=C2CCN3Cc4cc5c(cc4[C@H]1[C@@H]23)OCO5 [CARANINE]	> 10		> 10	> 10	> 10		> 10		> 10						
